For orientation: IC50 means the midpoint of a concentration-inhibition curve.

Assay [1] deals with MDA-MB-231. Nature of the assay: Antiproliferative activity against human MDA-MB-231 cells by MTT assay. It counts as functional, cell-based. In short, it runs like this: (§1)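 MTT read-out following an earlier published protocol; IC50 values reported, with tamoxifen as the reference compound.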
For assay [2], the system named is MCF7. Nature of the assay: Antiproliferative activity against human MCF7 cells by MTT assay. It counts as functional, cell-based. In short, it runs like this:
as §1
(In general: Tetrazolium dyes change colour on reduction, which living cells bring about.)

For `Cc1ccc2c(c1)C(C)(C)[C@H]1COc3ccc4c(=O)c(C)c(C)oc4c3[C@H]1N2`, the concentration for half-maximal inhibition (IC50) in assay [1] is above 100 µM; in assay [2], 94.3 µM.

Regarding `Cc1oc2c3c(ccc2c(=O)c1C)OC[C@H]1[C@@H]3Nc2ccccc2C1(C)C`, the 50% inhibitory concentration (IC50) in assay [1] and in assay [2] was above 100 µM in each case.

As to `Cc1oc2c3c(ccc2c(=O)c1-c1ccccc1)OC[C@H]1[C@@H]3Nc2ccccc2C1(C)C`, the IC50 in assay [1] and in assay [2] was above 100 µM throughout.

For the compound `Cc1coc2c3c(ccc2c1=O)OC[C@H]1[C@@H]3Nc2ccccc2C1(C)C`, the IC50 was 93.8 µM in assay [1] and 9.6 µM in assay [2].

In the case of `Cc1ccc2c(c1)C(C)(C)[C@H]1COc3ccc4c(=O)c(C)coc4c3[C@H]1N2`, the 50% inhibitory concentration (IC50) in assay [1] is above 100 µM; in assay [2], 10.2 µM.

`Cc1coc2c3c(ccc2c1=O)OC[C@H]1[C@@H]3Nc2cc3ccccc3cc2C1(C)C`: the IC50 was determined as 9.4 µM in assay [1] and 9 µM in assay [2].

As for `COc1ccc2c(c1)C(C)(C)[C@H]1COc3ccc4c(=O)c(C)c(C)oc4c3[C@H]1N2`, the IC50 in assay [1] and in assay [2] was above 100 µM each time.

Turning to `Cc1oc2c3c(ccc2c(=O)c1C)OC[C@H]1[C@@H]3Nc2cc3ccccc3cc2C1(C)C`, the IC50 in assay [1] and in assay [2] was above 100 µM throughout.

Take `Cc1ccc2c(c1)C(C)(C)[C@H]1COc3ccc4c(=O)c(-c5ccccc5)c(C)oc4c3[C@H]1N2`: the half-maximal inhibitory concentration (IC50) was above 100 µM in assay [1] and 10 µM in assay [2].

For `CC/C(=C(\c1ccccc1)c1ccc(OCCN(C)C)cc1)c1ccccc1` [TAMOXIFEN], the IC50 was found to be 0.66 µM in assay [1] and 1 µM in assay [2].

Values taken from ChEMBL document CHEMBL1155493, “Synthesis of new cis-fused tetrahydrochromeno[4,3-b]quinolines and their antiproliferative activity studies against MDA-MB-231 and MCF-7 breast cancer cell lines” (Bioorg Med Chem Lett, 2010).
